Test results reported in ChEMBL document CHEMBL5653606 (J Pharmacol Exp Ther, 2011).
Activity calls are given as the source filed them.

Tests used:
[1] = Plasma concentration in CFA induced Sprague-Dawley rat at 0.1 mg/kg, po by LC/MS analysis; format: ADME, organism-based; conditions: in vivo
[2] = target: T1, Fatty-acid amide hydrolase 1 (Rattus norvegicus) (UniProt P97612); assay: In vivo inhibition of FAAH in CFA induced Sprague-Dawley rat plasma assessed as elevation of OEA level at 1 mg/kg, po measured for 1 to 24 hrs; format: functional, organism-based; conditions: time 1-24 hrs
T1 sequence (whole entry): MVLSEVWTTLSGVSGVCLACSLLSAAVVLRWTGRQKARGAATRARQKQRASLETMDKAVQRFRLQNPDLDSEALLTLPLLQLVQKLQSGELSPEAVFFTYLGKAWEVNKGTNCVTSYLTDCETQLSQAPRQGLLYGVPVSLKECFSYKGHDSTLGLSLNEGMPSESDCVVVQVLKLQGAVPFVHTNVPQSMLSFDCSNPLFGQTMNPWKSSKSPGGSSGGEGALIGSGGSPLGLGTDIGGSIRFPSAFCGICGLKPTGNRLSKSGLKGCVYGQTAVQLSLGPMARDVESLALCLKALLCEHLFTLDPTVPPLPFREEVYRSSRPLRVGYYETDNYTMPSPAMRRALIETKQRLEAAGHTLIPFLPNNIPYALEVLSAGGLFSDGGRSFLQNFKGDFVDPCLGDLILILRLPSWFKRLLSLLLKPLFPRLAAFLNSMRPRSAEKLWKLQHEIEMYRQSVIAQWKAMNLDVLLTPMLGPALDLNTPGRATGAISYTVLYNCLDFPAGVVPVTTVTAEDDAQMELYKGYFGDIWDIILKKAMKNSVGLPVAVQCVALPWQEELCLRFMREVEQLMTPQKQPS

Rattus norvegicus [3] = assay: Antihyperalgesic activity in CFA induced Sprague-Dawley rat assessed as inhibition of mechanical allodynia at 0.003 to 10 mg/kg, po measured for 4 hrs by von frey test; format: functional, organism-based; conditions: dose 0.003-10 mg/kg
Method in brief: (§1)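 Male Sprague-Dawley rats (200–250 g) given 150 μl CFA (1 mg/ml in mineral oil) intraplantar in the hind paw. Mechanical paw withdrawal thresholds read with Von Frey hairs on day 5 postinjection. Dosed orally as nanocrystalline suspension in 2% polyvinylpyrrolidone/0.15% SDS in water, 10 ml/kg. PWTs taken 4 h postdose for dose-response, or at 1, 2, 4, 8, 24 h for time course.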

[4] = Oral bioavailability in dog; format: ADME, organism-based, Canis lupus familiaris; conditions: in vivo
Rattus norvegicus [5] = assay: Antihyperalgesic activity in CFA induced Sprague-Dawley rat assessed as partial reduction of mechanical allodynia at 3 mg/kg, po in presence of CB1 antagonist SR141716 by von frey test; format: functional, organism-based; method in brief: as §1
[6] = Plasma concentration in rat at 1 mg/kg, po administered for 4 hrs by LC/MS analysis; format: ADME, organism-based
Method in brief: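 Male Sprague-Dawley rats received a single oral dose of 1 mg/kg. Plasma (ng/ml) and brain (ng/g tissue) drug levels were measured at 1, 2, 4, 8 and 24 h after dosing.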

[7] = Plasma concentration in rat at 5 mg/kg, po by LC/MS analysis; format: ADME, organism-based; conditions: in vivo
[8] = Ratio of drug concentration in CFA induced Sprague-Dawley rat brain to plasma at 0.1 to 10 mg/kg, po by LC/MS analysis; format: ADME, organism-based; conditions: brain and plasma, dose 0.1-10 mg/kg
Method in brief: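 Male Sprague-Dawley rats (200–250 g) received 150 μl CFA (1 mg/ml suspension in mineral oil) into the plantar hind paw. On day 5 they were dosed orally at 0.003–10 mg/kg as a nanocrystalline suspension in 2% polyvinylpyrrolidone/0.15% SDS in H₂O at 10 ml/kg. Drug levels were measured in brain tissue and plasma in the dose-response study, where PWTs were read at 4 h post-dose.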

O=C(Nc1cccnn1)N1CCC(=Cc2cccc(Oc3ccc(C(F)(F)F)cn3)c2)CC1
concentration [1]: 34.7 nM | inhibition [2]: Active | Activity (Rattus norvegicus [3]): Active | bioavailability [4]: 58% | Activity (Rattus norvegicus [5]): Active | concentration at 4 h [6]: 540 nM | concentration [7]: 2800 nM | Kp [8]: 1.3
